What was measured:
[1] = system: P388; experiment: Antitumor activity against mouse P388 cells allografted in CDF1 mouse assessed as tumor inhibition at 200 mg/kg, ip on days 5, 9 and 13 relative to untreated control; format: functional; conditions: route intraperitoneal
Summary of the method: (§1)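 CDF₁ mice given 10⁶ P388 lymphocytic leukemia cells ip on day 0; drug ip on days 5, 9 and 13. Six mice per dose level (five for one compound). T/C % = median survival time as percent of untreated controls. Acute toxic death counted as survival under 5 days after treatment.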

[2] = system: P388; experiment: Antitumor activity against mouse P388 cells allografted in CDF1 mouse assessed as tumor inhibition at 100 mg/kg, ip on days 5, 9 and 13 relative to untreated control; format: functional; conditions: route intraperitoneal; summary of the method: as §1
[3] = system: P388; experiment: Antitumor activity against mouse P388 cells allografted in CDF1 mouse assessed as tumor inhibition at 50 mg/kg, ip on days 5, 9 and 13 relative to untreated control; format: functional; conditions: route intraperitoneal; summary of the method: as §1
[4] = system: P388; experiment: Antitumor activity against mouse P388 cells allografted in CDF1 mouse assessed as tumor inhibition at 25 mg/kg, ip on days 5, 9 and 13 relative to untreated control; format: functional; conditions: route intraperitoneal; summary of the method: as §1
[5] = system: P388; experiment: Antitumor activity against mouse P388 cells allografted in CDF1 mouse assessed as tumor inhibition at 12.5 mg/kg, ip on days 5, 9 and 13 relative to untreated control; format: functional; conditions: route intraperitoneal; summary of the method: as §1
[6] = system: Mus musculus; experiment: Toxicity in CDF1 mouse allografted with mouse P388 cells assessed as survival at 12.5 to 200 mg/kg, ip on days 5, 9 and 13; format: organism-based; parameters: dose 12.5-200 mg/kg, route intraperitoneal; conditions: in vivo
Summary of the method: (§2)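 CDF1 mice were inoculated ip with 10⁶ P388 lymphocytic leukemia cells on day 0. Drug was given ip on days 5, 9 and 13, with six mice per dose level. Read-out was median survival time as percent of untreated controls (T/C). Acute toxic-drug deaths were defined as survival under 5 days after treatment injection.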

[7] = system: P388; experiment: Antitumor activity against mouse P388 cells allografted in CDF1 mouse assessed as tumor inhibition at 400 mg/kg, ip on days 5, 9 and 13 relative to untreated control; format: functional; conditions: route intraperitoneal; summary of the method: as §1
[8] = system: Mus musculus; experiment: Toxicity in CDF1 mouse allografted with mouse P388 cells assessed as survival at 25 to 400 mg/kg, ip on days 5, 9 and 13; format: organism-based; parameters: dose 25-400 mg/kg, route intraperitoneal; conditions: in vivo
Summary of the method: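 Median survival time was expressed as percent of untreated controls (T/C). Acute toxic-drug deaths were scored as survival under 5 days after treatment injection.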

[9] = system: Mus musculus; experiment: Toxicity in BDF1 mouse allografted with mouse B16 cells at 100 mg/kg, ip on day 5; conditions: in vivo
[10] = system: Mus musculus; experiment: Toxicity in BDF1 mouse allografted with mouse B16 cells at 200 mg/kg, ip on day 5; conditions: in vivo
[11] = system: B16; experiment: Antitumor activity against mouse B16 cells allografted in BDF1 mouse assessed as tumor inhibition at 50 mg/kg, ip on day 5 relative to untreated control; conditions: route intraperitoneal
[12] = system: B16; experiment: Antitumor activity against mouse B16 cells allografted in BDF1 mouse assessed as tumor inhibition at 25 mg/kg, ip on day 5 relative to untreated control; conditions: route intraperitoneal
[13] = system: B16; experiment: Antitumor activity against mouse B16 cells allografted in BDF1 mouse assessed as tumor inhibition at 12.5 mg/kg, ip on day 5 relative to untreated control; conditions: route intraperitoneal
[14] = system: P388; experiment: Antitumor activity against mouse P388 cells allografted in CDF1 mouse assessed as tumor inhibition at 6.25 mg/kg, ip on days 5, 9 and 13 relative to untreated control; format: functional; conditions: route intraperitoneal; summary of the method: as §1
[15] = system: P388; experiment: Antitumor activity against mouse P388 cells allografted in CDF1 mouse assessed as tumor inhibition at 3.13 mg/kg, ip on days 5, 9 and 13 relative to untreated control; format: functional; conditions: route intraperitoneal; summary of the method: as §1
[16] = system: Mus musculus; experiment: Toxicity in CDF1 mouse allografted with mouse P388 cells assessed as survival at 3.13 to 50 mg/kg, ip on days 5, 9 and 13; format: organism-based; parameters: dose 3.13-50 mg/kg, route intraperitoneal; conditions: in vivo; summary of the method: as §2
[17] = system: P388; experiment: Antitumor activity against mouse P388 cells allografted in CDF1 mouse assessed as tumor inhibition at 32 mg/kg, ip on days 5, 9 and 13 relative to untreated control; format: functional; conditions: route intraperitoneal; summary of the method: as §1
[18] = system: P388; experiment: Antitumor activity against mouse P388 cells allografted in CDF1 mouse assessed as tumor inhibition at 16 mg/kg, ip on days 5, 9 and 13 relative to untreated control; format: functional; conditions: route intraperitoneal; summary of the method: as §1
[19] = system: P388; experiment: Antitumor activity against mouse P388 cells allografted in CDF1 mouse assessed as tumor inhibition at 8 mg/kg, ip on days 5, 9 and 13 relative to untreated control; format: functional; conditions: route intraperitoneal; summary of the method: as §1
[20] = system: P388; experiment: Antitumor activity against mouse P388 cells allografted in CDF1 mouse assessed as tumor inhibition at 4 mg/kg, ip on days 5, 9 and 13 relative to untreated control; format: functional; conditions: route intraperitoneal; summary of the method: as §1
[21] = system: P388; experiment: Antitumor activity against mouse P388 cells allografted in CDF1 mouse assessed as tumor inhibition at 2 mg/kg, ip on days 5, 9 and 13 relative to untreated control; format: functional; conditions: route intraperitoneal; summary of the method: as §1
[22] = system: Mus musculus; experiment: Toxicity in CDF1 mouse allografted with mouse P388 cells assessed as survival at 2 to 32 mg/kg, ip on days 5, 9 and 13; format: organism-based; parameters: dose 2-32 mg/kg, route intraperitoneal; conditions: in vivo; summary of the method: as §2
[23] = system: Mus musculus; experiment: Toxicity in BDF1 mouse allografted with mouse B16 cells at 16 mg/kg, ip on day 5; conditions: in vivo
[24] = system: B16; experiment: Antitumor activity against mouse B16 cells allografted in BDF1 mouse assessed as tumor inhibition at 4 mg/kg, ip on day 5 relative to untreated control; conditions: route intraperitoneal
[25] = system: B16; experiment: Antitumor activity against mouse B16 cells allografted in BDF1 mouse assessed as tumor inhibition at 2 mg/kg, ip on day 5 relative to untreated control; conditions: route intraperitoneal
[26] = system: B16; experiment: Antitumor activity against mouse B16 cells allografted in BDF1 mouse assessed as tumor inhibition at 1 mg/kg, ip on day 5 relative to untreated control; conditions: route intraperitoneal
[27] = system: P388; experiment: Antitumor activity against mouse P388 cells allografted in CDF1 mouse assessed as tumor inhibition at 1 mg/kg, ip on days 5, 9 and 13 relative to untreated control; format: functional; conditions: route intraperitoneal; summary of the method: as §1
[28] = system: Mus musculus; experiment: Toxicity in CDF1 mouse allografted with mouse P388 cells assessed as survival at 1 to 16 mg/kg, ip on days 5, 9 and 13; format: organism-based; parameters: dose 1-16 mg/kg, route intraperitoneal; conditions: in vivo; summary of the method: as §2
[29] = system: Mus musculus; experiment: Toxicity in BDF1 mouse allografted with mouse B16 cells at 1 to 16 mg/kg, ip on day 5; conditions: in vivo
[30] = system: B16; experiment: Antitumor activity against mouse B16 cells allografted in BDF1 mouse assessed as tumor inhibition at 8 mg/kg, ip on day 5 relative to untreated control; conditions: route intraperitoneal
[31] = system: B16; experiment: Antitumor activity against mouse B16 cells allografted in BDF1 mouse assessed as tumor inhibition at 16 mg/kg, ip on day 5 relative to untreated control; conditions: route intraperitoneal

For `COc1cccc2c1C(=O)c1c(O)c3c(c(O)c1C2=O)C[C@@](O)(C(C)=O)C[C@@H]3O[C@H]1C[C@H](OC(C)=O)[C@H](OC(C)=O)[C@H](C)O1`, the T/C [1] was 186%, the T/C [2] was 155% and the T/C [3] was 110%. For the same compound, the T/C [4] was 108%, the T/C [5] was 100% and the Activity [6] was “Non-toxic”.
Compound `COc1cccc2c1C(=O)c1c(O)c3c(c(O)c1C2=O)C[C@@](O)(C(C)=O)C[C@@H]3O[C@H]1C[C@H](O)[C@H](O)[C@H](C)O1` has a T/C [2] of 156%, a T/C [3] of 183% and a T/C [4] of 125%. For the same compound, the T/C [7] was 89%, the Activity [8] was “Non-toxic” and the Activity [9] was “Toxic”. The Activity [10] was “Toxic”, the T/C [11] was 146% and the T/C [12] was 126%. The T/C [13] was 113%.
For `COc1cccc2c1C(=O)c1c(O)c3c(c(O)c1C2=O)C[C@@](O)(C(C)=O)C[C@@H]3O[C@@H]1C[C@H](OC(=O)c2ccc([N+](=O)[O-])cc2)[C@H](OC(=O)c2ccc([N+](=O)[O-])cc2)[C@@H](C)O1`, the T/C [3] was 105%, the T/C [4] was 107% and the T/C [5] was 110%. For the same compound, the T/C [14] was 106%, the T/C [15] was 101% and the Activity [16] was “Non-toxic”.
With `COc1cccc2c1C(=O)c1c(O)c3c(c(O)c1C2=O)C[C@@](O)(C(C)=O)C[C@@H]3O[C@H]1C[C@H](OC(=O)c2ccc([N+](=O)[O-])cc2)[C@H](OC(=O)c2ccc([N+](=O)[O-])cc2)[C@@H](C)O1` the T/C [3] was 101%, the T/C [4] was 106% and the T/C [5] was 99%. For the same compound, the T/C [14] was 100%, the T/C [15] was 98% and the Activity [16] was “Non-toxic”.
Work on `COc1cccc2c1C(=O)c1c(O)c3c(c(O)c1C2=O)C[C@@](O)(C(C)=O)C[C@@H]3O[C@@H]1C[C@H](O)[C@H](O)[C@@H](C)O1` yielded a T/C [3] of 101%, a T/C [4] of 101% and a T/C [5] of 100%. The T/C [14] was 100%, the T/C [15] was 99% and the Activity [16] was “Non-toxic”.
Compound `COc1cccc2c1C(=O)c1c(O)c3c(c(O)c1C2=O)C[C@@](O)(C(C)=O)C[C@@H]3O[C@H]1C[C@H](O)[C@H](O)[C@@H](C)O1` has a T/C [3] of 102%, a T/C [4] of 100% and a T/C [5] of 97%. For the same compound, the T/C [14] was 102%, the T/C [15] was 100% and the Activity [16] was “Non-toxic”.
`COc1cccc2c1C(=O)c1c(O)c3c(c(O)c1C2=O)C[C@@](O)(C(C)=O)C[C@@H]3O[C@H]1C[C@H](N)[C@H](O)[C@H](C)O1` [DAUNORUBICIN] gave a T/C [17] of 97%, a T/C [18] of 122% and a T/C [19] of 151%. The T/C [20] was 123%, the T/C [21] was 116% and the Activity [22] was “Non-toxic”. For the same compound, the Activity [23] was “Toxic”, the T/C [24] was 96% and the T/C [25] was 127%. The T/C [26] was 122%.
`COc1cccc2c1C(=O)c1c(O)c3c(c(O)c1C2=O)C[C@@](O)(C(=O)CO)C[C@@H]3O[C@H]1C[C@H](N)[C@H](O)[C@H](C)O1` [DOXORUBICIN] showed a T/C [18] of 114%, a T/C [19] of 150% and a T/C [20] of 149%. The T/C [21] was 132%, the T/C [27] was 118% and the Activity [28] was “Non-toxic”. For the same compound, the Activity [29] was “Non-toxic”, the T/C [30] was 150% and the T/C [24] was 132%. It also gave a T/C [25] of 122%, a T/C [26] of 118% and a T/C [31] of 156%.

From ChEMBL document CHEMBL3227922, “Synthesis and antitumor activity of sugar-ring hydroxyl analogues of daunorubicin” (J Med Chem, 1979)
